Experimental data as given in ChEMBL document CHEMBL4732262, “Identification of two novel thiophene analogues as inducers of autophagy mediated cell death in breast cancer cells” (Bioorg Med Chem, 2021).
Activity calls are given as the source filed them. No cut-off for these calls is given here.

How the values were obtained:
MCF7 [1] = assay: Induction of apoptosis in human MCF7 cells assessed as early apoptotic cells at 2.5 uM after 24 hrs by annexin V-FITC/Propidium iodide staining based flow cytometric analysis (reference value: 3.94%); assay type: functional
MCF7 [2] = assay: Induction of apoptosis in human MCF7 cells assessed as necrotic cells at 2.5 uM after 24 hrs by annexin V-FITC/Propidium iodide staining based flow cytometric analysis (reference value: 1.22%); assay type: functional
MDA-MB-231 [3] = assay: Induction of apoptosis in human MDA-MB-231 cells assessed as late apoptotic cells at 2.5 uM after 24 hrs by annexin V-FITC/Propidium iodide staining based flow cytometric analysis (reference value: 0.08%); assay type: functional
MDA-MB-231 [4] = assay: Induction of apoptosis in human MDA-MB-231 cells assessed as necrotic cells at 2.5 uM after 24 hrs by annexin V-FITC/Propidium iodide staining based flow cytometric analysis (reference value: 0.65%); assay type: functional
MDA-MB-231 [5] = assay: Induction of apoptosis in human MDA-MB-231 cells assessed as reduction in number of cells at 2.5 uM by phase contrast microscopic method; assay type: functional, cell-based; conditions: time 6-24 hrs, TDE = time-dependent effect
Method in brief: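 ~5 × 10^4 cells in 6-well plates, either DMSO control or 2.5 µM. Morphology imaged at 0, 6, 12 and 24 h.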

MCF7 [6] = assay: Induction of apoptosis in human MCF7 cells assessed as increase in cell death at 2.5 uM after 24 hrs by EtBr/AO staining based fluorescence microscopic method; assay type: functional
Method in brief: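 ~5 × 10^4 MCF7 cells on coverslips given 2.5 µM for 24 h, then PBS-washed and stained with 1:1 ethidium bromide/acridine orange (0.4 mg/ml each). Viewed by fluorescence microscopy, excitation 480 nm with a 515–530 nm barrier filter. Apoptotic, necrotic and viable cells scored from 200 cells per sample.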

MCF7 [7] = assay: Induction of apoptosis in human MCF7 cells at 2.5 uM after 24 hrs by annexin V-FITC/Propidium iodide staining based flow cytometric analysis relative to tanshinone-1; assay type: functional
MDA-MB-231 [8] = assay: Induction of apoptosis in human MDA-MB-231 cells at 2.5 uM after 24 hrs by annexin V-FITC/Propidium iodide staining based flow cytometric analysis relative to tanshinone-2A; assay type: functional
MCF7 [9] = assay: Induction of apoptosis in human MCF7 cells assessed as change in Bax protein expression at 2.5 uM after 24 hrs by Western blot analysis; assay type: functional, cell-based
Method in brief: (§1)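 MCF7 or MDA-MB-231 cells given 2.5 µM or DMSO for 24 h, then lysed in RIPA buffer. Immunoblots probed overnight at 4 °C, followed by infrared-labelled secondary antibody for 1 h at 37 °C. Bands imaged and quantified densitometrically, with GAPDH as loading control. Representative of two independent experiments.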

MCF7 [10] = assay: Induction of apoptosis in human MCF7 cells assessed as change in Bak1 protein expression at 2.5 uM after 24 hrs by Western blot analysis; assay type: functional, cell-based; method in brief: as §1
MCF7 [11] = assay: Induction of autophagy in human MCF7 cells assessed as increase in LC3-2 to LC3-1 protein ratio at 2.5 uM after 24 hrs by Western blot analysis; assay type: functional, cell-based
Method in brief: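 MCF7 cells (~5 × 10^6) left untreated (DMSO control) or exposed to 2.5 µM compound for 24 h. Lysed in RIPA buffer, probed overnight at 4 °C, then given infrared-tagged secondary antibodies for 1 h at 37 °C and imaged by infrared scanning. LC3-II/I ratio and p62 taken by densitometry with GAPDH as loading control. Two independent experiments.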

MCF7 [12] = assay: Induction of autophagy in human MCF7 cells expressing GFP tagged LC3-2 assessed as increase in […] puncta formation at 2.5 uM after 24 hrs by confocal microscopic analysis; assay type: functional, cell-based
Method in brief: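 MCF7 cells (~1 × 10^6) at 70% confluency on glass-bottom dishes were transiently transfected with GFP-LC3 (Lipofectamine 3000). 24 h later they received 2.5 µM compound or DMSO for another 24 h. Nuclei were stained with Hoechst 33342 and lysosomes with LysoTracker Red DND-99, then imaged by live-cell confocal microscopy. LC3 puncta were counted in at least 10 cells from 3 fields. Two independent experiments.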

MCF7 [13] = assay: Induction of autophagy in human MCF7 cells assessed as increase in Bcl2L11 mRNA expression at 2.5 uM after 24 hrs by RT-PCR analysis; assay type: functional, cell-based
Method in brief: (§2)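 MCF7 cells given 2.5 µM or DMSO for 24 h. Total RNA extracted with TRIzol and reverse-transcribed, then SYBR Green qPCR across 34 autophagy-regulatory genes (95 °C 10 min; 40 cycles of 95 °C 15 s and 60 °C 1 min). Relative expression by 2^-ΔΔCt against housekeeping genes and DMSO control, shown as log2. Two independent experiments.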

MCF7 [14] = assay: Induction of autophagy in human MCF7 cells assessed as increase in BAD mRNA expression at 2.5 uM after 24 hrs by RT-PCR analysis; assay type: functional, cell-based; method in brief: as §2
MCF7 [15] = assay: Induction of autophagy in human MCF7 cells assessed as increase in ATG16L1 mRNA expression at 2.5 uM after 24 hrs by RT-PCR analysis; assay type: functional, cell-based; method in brief: as §2
MCF7 [16] = assay: Induction of autophagy in human MCF7 cells assessed as increase in DDIT3 mRNA expression at 2.5 uM after 24 hrs by PCR microarray analysis; assay type: functional, cell-based
Method in brief: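 MCF7 cells given 2.5 µM or DMSO for 24 h. cDNA run on an Unfolded Protein Response RT2 Profiler PCR array. Changes computed by 2^-ΔΔCt (log2) against control, normalised to the mean of ACTB, B2M, GAPDH, HPRT1 and RPLPO.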

MCF7 [17] = assay: Induction of autophagy in human MCF7 cells assessed as increase in ATF4 protein expression at 2.5 uM after 24 hrs by Western blot analysis; assay type: functional, cell-based; method in brief: as §1
MCF7 [18] = assay: Induction of apoptosis in human MCF7 cells assessed as increase in cleaved-PARP protein expression after 24 hrs by Western blot analysis; assay type: functional, cell-based; conditions: dose 1.25-5 µM
MCF7 [19] = assay: Induction of autophagy in human MCF7 cells assessed as increase in p62 degradation level after 24 hrs by Western blot analysis; assay type: functional, cell-based; conditions: dose 1.25-5 µM
Method in brief: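 Dose series in MCF7 cells (~5 × 10^6): 0, 1.25, 2.5 and 5 µM compound for 24 h, DMSO control. Lysates immunoblotted for p62 and LC3, GAPDH loading control, with infrared densitometry. At least two independent experiments.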

MCF7 [20] = assay: Cytotoxicity against human MCF7 cells assessed as reduction in cell viability at 25 to 100 uM after 24 hrs in presence of chloroquine by MTT assay; assay type: functional, cell-based; conditions: dose 25-100 µM
Method in brief: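 ~0.5 × 10^5 cells per well in six-well plates given 2.5 µM test agent together with chloroquine at 25, 50 or 100 µM, 24 h at 37 °C in humidified CO2. Viability read by MTT. Duplicate assays from two independent experiments, shown with SD.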

MCF7 [21] = assay: Induction of autophagy in human MCF7 cells assessed as LC3-2 to LC3-1 protein ratio at 2.5 uM after 24 hrs by Western blot analysis (reference value: 0.22 to 0.8); assay type: functional
MCF7 (Homo sapiens) = assay: Induction of apoptosis in human MCF7 cells assessed as increase in cell death at 2.5 uM after 24 hrs by EtBr/AO staining based fluorescence microscopic method relative to tanshinone-2A

Row | Compound | Activity (MCF7 [1]) [%] | Activity (MCF7 [2]) [%] | Activity (MDA-MB-231 [3]) [%] | Activity (MDA-MB-231 [4]) [%] | Activity (MDA-MB-231 [5]) | Activity (MCF7 [6]) | fold change (FC) (MCF7 [7]) | fold change (FC) (MDA-MB-231 [8]) | Activity (MCF7 [9]) | Activity (MCF7 [10]) | Activity (MCF7 [11]) | Activity (MCF7 [12]) | Activity (MCF7 [13]) | Activity (MCF7 [14]) | Activity (MCF7 [15]) | Activity (MCF7 [16]) | Activity (MCF7 [17]) | Activity (MCF7 [18]) | Activity (MCF7 [19]) | Activity (MCF7 [20]) | other results
1 | O=C1C(=O)c2sccc2-c2ccccc21 | 31.4 | 22.2 | 14.9 | 26.8 | Tde | Active | >=2 | >=2 | inactive | inactive | Active | Active | Active | Active | Active | Active | Active | Dose-dependent effect | Dose-dependent effect | inactive | Ratio (MCF7 [21]): 7.14; fold change (FC) (MCF7 (Homo sapiens)): 2
2 | O=C1C(=O)c2ccsc2-c2ccccc21 | 17.9 | 37.7 | 10.9 | 43.5 | Tde | Active | >=2 | >=2 | inactive | inactive | Active | Active | Active | Active | Active | Active | Active | Dose-dependent effect | Dose-dependent effect | inactive | Ratio (MCF7 [21]): 16.3; fold change (FC) (MCF7 (Homo sapiens)): 2
